Assay results as given in ChEMBL document CHEMBL4368918, “Structure-Based Design of Inhibitors Selective for Human Proteasome β2c or β2i Subunits” (J Med Chem, 2019).

Legend:
[1] = target: T1, Proteasome subunit beta type-8 (Homo sapiens, UniProt P28062); assay: Inhibition of 20S immunoproteasome beta 5 in human Raji cell lysates after 1 hr by competitive ABPP assay; assay type: subcellular, Lysate
T1 sequence (P28062 whole entry): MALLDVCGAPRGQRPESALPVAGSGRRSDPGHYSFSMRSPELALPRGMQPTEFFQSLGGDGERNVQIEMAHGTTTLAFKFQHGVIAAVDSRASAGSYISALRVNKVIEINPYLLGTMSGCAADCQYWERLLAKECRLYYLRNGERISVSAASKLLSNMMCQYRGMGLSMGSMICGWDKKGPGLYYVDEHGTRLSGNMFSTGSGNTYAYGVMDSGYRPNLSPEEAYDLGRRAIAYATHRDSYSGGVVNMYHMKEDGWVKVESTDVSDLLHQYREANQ

[2] = target: T2, Proteasome Macropain subunit MB1 (Homo sapiens, UniProt P28074); assay: Inhibition of 20S constitutive proteasome beta 5 chymotrypsin-like activity in human Raji cell lysates after 1 hr by competitive ABPP assay; assay type: subcellular, Lysate
T2 sequence (P28074 whole entry): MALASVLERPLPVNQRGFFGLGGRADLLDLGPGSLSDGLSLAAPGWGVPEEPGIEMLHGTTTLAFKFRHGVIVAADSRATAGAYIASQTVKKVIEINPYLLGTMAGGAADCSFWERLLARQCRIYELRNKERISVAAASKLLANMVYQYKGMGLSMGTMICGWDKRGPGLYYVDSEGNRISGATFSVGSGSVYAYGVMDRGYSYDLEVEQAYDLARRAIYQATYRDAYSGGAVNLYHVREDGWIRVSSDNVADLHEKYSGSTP

[3] = target: T3, Proteasome subunit beta type-6 (Homo sapiens, UniProt P28072); assay: Inhibition of 20S constitutive proteasome beta 1 caspase-like activity in human Raji cell lysates after 1 hr by competitive ABPP assay; assay type: subcellular, Lysate
T3 sequence (P28072 whole entry): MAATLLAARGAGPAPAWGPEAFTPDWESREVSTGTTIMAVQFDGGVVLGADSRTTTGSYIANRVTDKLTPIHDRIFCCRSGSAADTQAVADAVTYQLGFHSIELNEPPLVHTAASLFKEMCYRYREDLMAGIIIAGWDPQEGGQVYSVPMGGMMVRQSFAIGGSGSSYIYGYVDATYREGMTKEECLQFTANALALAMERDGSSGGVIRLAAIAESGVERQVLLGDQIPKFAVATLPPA
Method in brief: (§1)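 Raji cells were sonicated in 3 volumes of Tris pH 7.5 lysis buffer containing DTT, MgCl₂, sucrose, 2 mM ATP and 0.05% digitonin. Lysate (5 μg protein, in buffer with 2 mM ATP and glycerol) was preincubated with inhibitor for 1 h at 37 °C, then with a cocktail of three fluorescent ABPs for 1 h. In-gel fluorescence densitometry was normalized to mock. IC50 came from the mean of three experiments.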

[4] = target: T4, Proteasome subunit beta type-9 (Homo sapiens, UniProt P28065); assay: Inhibition of 20S immunoproteasome beta 1 in human Raji cell lysates after 1 hr by competitive ABPP assay; assay type: subcellular, Lysate
T4 sequence (P28065 whole entry): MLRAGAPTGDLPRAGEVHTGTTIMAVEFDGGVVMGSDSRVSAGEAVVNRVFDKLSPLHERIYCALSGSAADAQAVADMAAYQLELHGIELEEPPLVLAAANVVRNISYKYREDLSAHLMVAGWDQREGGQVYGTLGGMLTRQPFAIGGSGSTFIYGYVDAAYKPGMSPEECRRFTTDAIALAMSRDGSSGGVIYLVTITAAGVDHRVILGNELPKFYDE
Method in brief: as §1, with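 “h. […]” for “h.”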

[5] = target: T5, Proteasome subunit beta type-10 (Homo sapiens, UniProt P40306); assay: Inhibition of 20S immunoproteasome beta 2 (unknown origin) by cell based ABPP assay
T5 sequence (P40306 whole entry): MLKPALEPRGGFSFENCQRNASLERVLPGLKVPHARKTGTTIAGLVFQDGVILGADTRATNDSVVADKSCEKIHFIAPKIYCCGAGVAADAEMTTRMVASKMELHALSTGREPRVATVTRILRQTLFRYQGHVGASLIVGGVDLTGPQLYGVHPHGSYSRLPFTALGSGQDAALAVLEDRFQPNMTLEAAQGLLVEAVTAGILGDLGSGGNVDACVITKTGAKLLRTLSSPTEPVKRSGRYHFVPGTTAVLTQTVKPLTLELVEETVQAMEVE
Method in brief: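 Living RPMI-8226 cells, (5–8) ×10^5 cells/mL, exposed to inhibitor 1 h at 37 °C, washed, lysed in digitonin buffer 1 h on ice; residual activity labelled with cocktail ABPs, SDS-PAGE in-gel fluorescence, bands divided by mock, Coomassie staining to correct loading. IC50 from mean of three independent experiments.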

Homo sapiens = species on record: Homo sapiens; assay: Selectivity ratio of IC50 for 20S immunoproteasome beta 2 (unknown origin) to IC50 for 20S constitutive proteasome beta 2 trypsin-like activity (unknown origin)

Row | SMILES | IC50 [1] [µM] | IC50 [2] [µM] | IC50 [3] [µM] | IC50 [4] [µM] | IC50 [5] [µM] | Ratio IC50 (Homo sapiens)
1 | COc1ccc(C[C@H](NC(=O)[C@H](C)NC(=O)CN2CCOCC2)C(=O)N[C@@H](C[C@@H]2CCCc3ccccc32)C(=O)[C@@]2(C)CO2)cc1 | > 100 | > 100 | > 100 | > 100 |  | 
2 | Cc1ncc(C(=O)N[C@@H](CC(C)C)C(=O)N[C@@H](CC2CCCC3CCCCC32)C(=O)N[C@H](/C=C/S(C)(=O)=O)Cc2ccc(CN)cc2)s1 (some centres not stated) |  |  |  |  | 0.175 | 4
3 | CC(C)[C@H](NC(=O)[C@H](Cc1ccc(CN)cc1)NC(=O)[C@H](Cc1ccccc1)N=[N+]=[N-])C(=O)N[C@@H](CC1CCC2CCCCC2C1)C(=O)[C@@]1(C)CO1 (some centres not stated) |  |  |  |  |  | 1
4 | COc1ccc(C[C@H](NC(=O)[C@H](C)NC(=O)CN2CCOCC2)C(=O)N[C@@H](C[C@H]2CCC[C@@H]3CCCC[C@@H]32)C(=O)[C@@]2(C)CO2)cc1 | > 100 | > 100 | > 100 | > 100 |  | 
5 | CC(C)C[C@H](NC(=O)[C@H](Cc1ccccc1)N=[N+]=[N-])C(=O)N[C@@H](CC(C)(C)F)C(=O)N[C@H](/C=C/S(C)(=O)=O)Cc1ccc(CN)cc1 |  |  |  |  | 0.047 | 3
6 | COc1ccc(C[C@H](NC(=O)[C@H](C)NC(=O)CN2CCOCC2)C(=O)N[C@@H](C[C@H]2CCCc3ccccc32)C(=O)[C@@]2(C)CO2)cc1 | > 100 | > 100 | > 100 | > 100 |  | 
7 | CC(C)C[C@H](NC(=O)[C@H](Cc1ccccc1)N=[N+]=[N-])C(=O)N[C@@H](CC(F)(F)F)C(=O)N[C@H](/C=C/S(C)(=O)=O)Cc1ccc(CN)cc1 |  |  |  |  | 0.13 | 6
8 | Cc1ncc(C(=O)N[C@@H](CC(C)C)C(=O)N[C@@H](CC2CCC(C3CCCCC3)CC2)C(=O)N[C@H](/C=C/S(C)(=O)=O)Cc2ccc(CN)cc2)s1 (some centres not stated) |  |  |  |  | 0.045 | 3
9 | CC(C)[C@H](NC(=O)[C@H](Cc1ccc(CN)cc1)NC(=O)[C@H](Cc1ccccc1)N=[N+]=[N-])C(=O)N[C@H](C(=O)[C@@]1(C)CO1)C1CCCCC1 |  |  |  |  |  | 1
10 | COC[C@H](NC(=O)[C@H](CC(C)C)NC(=O)[C@H](Cc1ccccc1)N=[N+]=[N-])C(=O)N[C@H](/C=C/S(C)(=O)=O)Cc1ccc(CN)cc1 |  |  |  |  | 0.2 | 25
11 | CC1CCC(C[C@H](NC(=O)[C@@H](NC(=O)[C@H](Cc2ccc(CN)cc2)NC(=O)[C@H](Cc2ccccc2)N=[N+]=[N-])C(C)C)C(=O)[C@@]2(C)CO2)CC1 (some centres not stated) |  |  |  |  |  | 1
12 | COc1ccc(C[C@H](NC(=O)[C@H](C)NC(=O)CN2CCOCC2)C(=O)N[C@@H](C[C@@H]2CCC[C@H]3CCCC[C@H]32)C(=O)[C@@]2(C)CO2)cc1 | 28.4 | > 100 | 53 | > 100 |  | 
13 | Cc1ncc(C(=O)N[C@@H](CC2CCC(C)CC2)C(=O)N[C@@H](CC(C)C)C(=O)N[C@H](/C=C/S(C)(=O)=O)Cc2ccc(CN)cc2)s1 (some centres not stated) |  |  |  |  | 0.325 | 0.8
14 | COC1CCC(C[C@H](NC(=O)[C@H](CC(C)C)NC(=O)c2cnc(C)s2)C(=O)N[C@H](/C=C/S(C)(=O)=O)Cc2ccc(CN)cc2)CC1 (some centres not stated) |  |  |  |  | 0.36 | 8
15 | Cc1ncc(C(=O)N[C@@H](CC(C)C)C(=O)N[C@@H](CCC2CCCCC2)C(=O)N[C@H](/C=C/S(C)(=O)=O)Cc2ccc(CN)cc2)s1 |  |  |  |  | 0.28 | 25
16 | COc1ccc(C[C@H](NC(=O)[C@H](C)NC(=O)CN2CCOCC2)C(=O)N[C@@H](C[C@H]2CCCC3CCCCC32)C(=O)[C@@]2(C)CO2)cc1 (some centres not stated) | > 100 | > 100 | > 100 | > 100 |  | 
17 | CC(C)C[C@H](NC(=O)c1cnccn1)C(=O)N[C@@H](C)C(=O)N[C@H](/C=C/S(C)(=O)=O)Cc1ccc(CN)cc1 |  |  |  |  | 1.35 | 6

Row | SMILES | IC50 [1] [µM] | IC50 [2] [µM] | IC50 [3] [µM] | IC50 [4] [µM] | IC50 [5] [µM] | Ratio IC50 (Homo sapiens)
18 | Cc1ncc(C(=O)N[C@@H](CC2CCCCC2)C(=O)N[C@@H](CC2CCCCC2)C(=O)N[C@H](/C=C/S(C)(=O)=O)Cc2ccc(CN)cc2)s1 |  |  |  |  | 0.42 | 11
19 | Cc1ncc(C(=O)N[C@@H](CC(C)C)C(=O)N[C@@H](CC(C)C)C(=O)N[C@H](/C=C/S(C)(=O)=O)Cc2ccc(CN)cc2)s1 |  |  |  |  | 0.7 | 10
20 | CC(C)[C@H](NC(=O)[C@H](Cc1ccc(CN)cc1)NC(=O)[C@H](Cc1ccccc1)N=[N+]=[N-])C(=O)N[C@@H](CC1CCC(C2CCCCC2)CC1)C(=O)[C@@]1(C)CO1 (some centres not stated) |  |  |  |  |  | 1.6
21 | COc1ccc(C[C@H](NC(=O)[C@H](C)NC(=O)CN2CCOCC2)C(=O)N[C@@H](CCC2CCCCC2)C(=O)[C@@]2(C)CO2)cc1 |  | 5 | > 100 | > 100 |  | 
22 | Cc1ncc(C(=O)N[C@@H](CC(C)C)C(=O)N[C@@H](CC2CCC3CCCCC3C2)C(=O)N[C@H](/C=C/S(C)(=O)=O)Cc2ccc(CN)cc2)s1 (some centres not stated) |  |  |  |  | 0.17 | 10
23 | Cc1ncc(C(=O)N[C@@H](CC2CCCC3CCCCC32)C(=O)N[C@@H](CC(C)C)C(=O)N[C@H](/C=C/S(C)(=O)=O)Cc2ccc(CN)cc2)s1 (some centres not stated) |  |  |  |  | 48 | 21
24 | CC(C)C[C@H](NC(=O)c1cc(Cl)ccc1Cl)C(=O)N[C@@H](CC(C)C)C(=O)N[C@H](/C=C/S(C)(=O)=O)Cc1ccc(CN)cc1 |  |  |  |  | 0.35 | 5
25 | Cc1ncc(C(=O)N[C@@H](CC2CCC3CCCCC3C2)C(=O)N[C@@H](CC(C)C)C(=O)N[C@H](/C=C/S(C)(=O)=O)Cc2ccc(CN)cc2)s1 (some centres not stated) |  |  |  |  | 4.1 | 8
26 | Cc1ncc(C(=O)N[C@@H](CC(C)C)C(=O)N[C@@H](CC2CCCCC2)C(=O)N[C@H](/C=C/S(C)(=O)=O)Cc2ccc(CN)cc2)s1 |  |  |  |  | 0.26 | 7
27 | CC(C)C[C@H](NC(=O)c1ccc(-c2ccccc2)nc1)C(=O)N[C@@H](CC(C)C)C(=O)N[C@H](/C=C/S(C)(=O)=O)Cc1ccc(CN)cc1 |  |  |  |  | 0.023 | 0.8
28 | Cc1ncc(C(=O)N[C@@H](CC(C)C)C(=O)N[C@@H](CC2CCC(C)CC2)C(=O)N[C@H](/C=C/S(C)(=O)=O)Cc2ccc(CN)cc2)s1 (some centres not stated) |  |  |  |  | 0.2 | 7
29 | CC(C)C[C@H](NC(=O)[C@H](CC(C)C)NC(=O)[C@H](Cc1ccccc1)NC(=O)CN=[N+]=[N-])C(=O)N[C@H](/C=C/S(C)(=O)=O)Cc1ccc(CN)cc1 |  |  |  |  | 0.022 | 0.6
30 | CC(C)[C@H](NC(=O)[C@H](Cc1ccc(CN)cc1)NC(=O)[C@H](Cc1ccccc1)N=[N+]=[N-])C(=O)N[C@@H](CC1CC2CCC1C2)C(=O)[C@@]1(C)CO1 (some centres not stated) |  |  |  |  |  | 2.7
31 | Cc1ncc(C(=O)N[C@@H](CC2CCC(C3CCCCC3)CC2)C(=O)N[C@@H](CC(C)C)C(=O)N[C@H](/C=C/S(C)(=O)=O)Cc2ccc(CN)cc2)s1 (some centres not stated) |  |  |  |  | > 10 | > 3
32 | Cc1ncc(C(=O)N[C@H](C(=O)N[C@@H](CC(C)C)C(=O)N[C@H](/C=C/S(C)(=O)=O)Cc2ccc(CN)cc2)C2CCCCC2)s1 |  |  |  |  | 0.061 | 1
33 | CC(C)C[C@H](NC(=O)CN1CCOCC1)C(=O)N[C@@H](CC(C)C)C(=O)N[C@H](/C=C/S(C)(=O)=O)Cc1ccc(CN)cc1 |  |  |  |  | 0.047 | 1
